The source made the active and inactive calls.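 The calls were made as follows: active = GFP response above 150% of the DMSO control; inconclusive = Fewer than 70 cells counted for a yeast strain; inactive = the rest.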
Test: yeast TOR pathway reporter LAP4-GFP change – cell-based, cherry picks, flow cytometry, mother/daughter gates, confirmation (AID 2271);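 also: ratio of sample to DMSO plate mean so 100% equals DMSO level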
Details: S. cerevisiae LAP4-GFP strain, 3 h, measured here: mother cell gate response, at 10 µM, stronger effect = higher value, 100 means same as DMSO control
Outline: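 Material: Alexa Fluor 633-labelled Saccharomyces cerevisiae GFP-fusion strain, single-plex | Amount: Yeast cells seeded at OD600 of 0.2 | Buffer or medium: SC growth medium | Schedule: 3 h exposure, 30 °C | Measured by: HT flow cytometry, GFP fluorescence channel | Evaluation: % GFP response vs DMSO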
`N#C/C(=C\c1ccccn1)c1nc2ccccc2s1` gave a GFP response relative to DMSO of 589%. With `CS(=O)(=O)Nc1cccc(C2=NN(S(C)(=O)=O)C(c3ccc4c(c3)OCO4)C2)c1` (stereo unspecified) the GFP response relative to DMSO was 98.3%. Work on `C/C(=N\NC(=O)c1cccc(Br)c1)c1ccccn1` yielded a GFP response relative to DMSO of 166%. Work on `O=C(O)Cc1ccc2ccc3ccccc3c2c1` yielded a GFP response relative to DMSO of 105%. With `Cc1ccc(S(=O)(=O)N(Cc2ccccc2)Cc2ccco2)cc1` the GFP response relative to DMSO was 90.1%. For `O=C1c2ccsc2SCCN1Cc1c(F)cccc1Cl`, the GFP response relative to DMSO was 113%. In the case of `CS/C(N)=N/N=C/c1ccc2c(c1)OCO2`, the GFP response relative to DMSO is reported as 108%. `COc1ccc(C(=O)NNC(=S)NC(=O)/C=C/c2cccs2)cc1` showed a GFP response relative to DMSO of 198%. Molecule `COCc1nnc(NC(=O)c2ccc(S(=O)(=O)N(C)C3CCCCC3)cc2)o1` has a GFP response relative to DMSO of 104%. `COC(=O)c1ccc(/C=N/OCC(=O)NCCc2ccc(OC)c(OC)c2)cc1` showed a GFP response relative to DMSO of 97.2%. In the case of `CC(C)CC[n+]1ccccc1/C=C/c1ccc(N(C)C)cc1`, the GFP response relative to DMSO is reported as 107%. Work on `COc1cccc(NC(=O)/C=C/c2ccc([N+](=O)[O-])cc2)c1` yielded a GFP response relative to DMSO of 104%. `O=C(c1ccc(Cl)cc1)N1CCN(c2cccc3[nH]ccc23)CC1` showed a GFP response relative to DMSO of 105%. With `CCc1ccc(NC(=O)c2nc(S(=O)(=O)Cc3ccccc3)ncc2Cl)cc1` the GFP response relative to DMSO was 124%. With `c1ccc2oc(SCc3nc4ccccc4s3)nc2c1` the GFP response relative to DMSO was 106%. With `CCOC(=O)CSC1=NC(=O)/C(=C\c2ccc(Cl)cc2)S1` the GFP response relative to DMSO was 186%. In the case of `COc1ccc(C2CC(c3ccccc3)=NN2S(=O)(=O)c2ccccc2)c(OC)c1` (stereo unspecified), the GFP response relative to DMSO is reported as 99.4%. Work on `FC(F)(F)c1cc(-c2cccs2)nc2cc(-c3cccs3)nn12` yielded a GFP response relative to DMSO of 97.3%. Molecule `CC1CN(c2nc3ccccn3c(=O)c2/C=C(\C#N)C(=O)N2CCOCC2)CC(C)O1` (stereo unspecified) has a GFP response relative to DMSO of 104%. `Cc1ccc(CC2CC(=O)N(Cc3ccco3)C2=O)cc1` (stereo unspecified) gave a GFP response relative to DMSO of 94.2%. In the case of `Cc1ccc(-c2nnc(NC(=O)c3ccc([N+](=O)[O-])o3)o2)c(C)c1`, the GFP response relative to DMSO is reported as 160%.

Test: TOR pathway reporter MEP2-GFP, retest of hits – S. cerevisiae, flow cytometry GFP, cherry picks, confirmation (AID 2272);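 also: ratio of well signal to plate DMSO mean so 100% equals DMSO level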
Details: S. cerevisiae MEP2-GFP strain, 3 h, at 10 µM, stronger effect = higher value
With `CCCCCCNC(=O)c1c(O)c2cccc3c2n(c1=O)CCC3` the GFP response vs DMSO was 107% (inactive). For `Cc1ccc(N2CCN(C(=O)c3ccccc3)CC2)c(C)c1`, the GFP response vs DMSO was 98.3% (inactive). For `COc1ccccc1-c1noc(CCC(=O)Nc2cccc(C)c2)n1`, the GFP response vs DMSO was 97.5% (inactive). With `O=C(NC(=S)NNC(=O)c1ccc(Cl)cc1Cl)c1cccnc1` the GFP response vs DMSO was 101% (inactive). For `CN1C(=O)c2cccc3c(Cl)ccc(c23)C1=O`, the GFP response vs DMSO was 105% (inactive). For `Cc1nc2c(-c3ccc(F)cc3)c(C)nn2c(N2CCOCC2)c1C`, the GFP response vs DMSO was 104% (inactive). With `CCOc1cc(-c2nc3cc(C)ccn3c2NCC2CCCO2)ccc1O` (stereo unspecified) the GFP response vs DMSO was 103% (inactive). With `CCOC(=O)CS(=O)(=O)c1nc(-c2ccccc2)cc(C(F)(F)F)n1` the GFP response vs DMSO was 130% (inactive). With `C[n+]1ccc(/C=C/c2c[nH]c3ccc(F)cc23)cc1` the GFP response vs DMSO was 120% (inactive). With `COc1cc(NC(=O)c2ccc(F)cc2)ccc1NC(=O)c1cc2ccccc2o1` the GFP response vs DMSO was 101% (inactive). For `O=C(NCc1cccnc1)c1cnc2n(c1=O)CCS2`, the GFP response vs DMSO was 99.3% (inactive). For `O=C(Nc1cc(Sc2ccccn2)cc([N+](=O)[O-])c1)c1cccc(F)c1`, the GFP response vs DMSO was 106% (inactive). For `O=C1CC(SCCO)C(=O)N1c1ccc(Oc2ccccc2)cc1` (stereo unspecified), the GFP response vs DMSO was 104% (inactive). In the case of `Cc1cc(NCCN2CCOCC2)n2ncc(-c3ccccc3)c2n1`, the GFP response vs DMSO is reported as 103% (inactive). With `O=C(Nc1cccc(O)c1)c1ccccc1` the GFP response vs DMSO was 98.3% (inactive). For `Cc1nn(C)c(C(=O)Sc2cccc(Cl)c2)c1[N+](=O)[O-]`, the GFP response vs DMSO was 121% (inactive). In the case of `COc1ccc(N2C(=O)C(Cl)=C(Nc3ccccc3O)C2=O)cc1`, the GFP response vs DMSO is reported as 112% (inactive). With `COc1ccc(Br)cc1/C=C/C(=O)c1ccc(NC(C)=O)cc1` the GFP response vs DMSO was 101% (inactive). For `CC(=O)N(\C=C/C=C/C=C1\Sc2ccccc2C1=O)c1ccccc1`, the GFP response vs DMSO was 238% (active). In the case of `N#C/C(=C\c1ccccn1)c1nc2ccccc2s1`, the GFP response vs DMSO is reported as 1020% (active). In the case of `CS(=O)(=O)Nc1cccc(C2=NN(S(C)(=O)=O)C(c3ccc4c(c3)OCO4)C2)c1` (stereo unspecified), the GFP response vs DMSO is reported as 102% (inactive). In the case of `C/C(=N\NC(=O)c1cccc(Br)c1)c1ccccn1`, the GFP response vs DMSO is reported as 122% (inactive). In the case of `O=C(O)Cc1ccc2ccc3ccccc3c2c1`, the GFP response vs DMSO is reported as 102% (inactive). For `Cc1ccc(S(=O)(=O)N(Cc2ccccc2)Cc2ccco2)cc1`, the GFP response vs DMSO was 97.8% (inactive). With `O=C1c2ccsc2SCCN1Cc1c(F)cccc1Cl` the GFP response vs DMSO was 96.8% (inactive). For `CS/C(N)=N/N=C/c1ccc2c(c1)OCO2`, the GFP response vs DMSO was 100% (inactive). For `COc1ccc(C(=O)NNC(=S)NC(=O)/C=C/c2cccs2)cc1`, the GFP response vs DMSO was 120% (inactive). In the case of `COCc1nnc(NC(=O)c2ccc(S(=O)(=O)N(C)C3CCCCC3)cc2)o1`, the GFP response vs DMSO is reported as 102% (inactive). With `COC(=O)c1ccc(/C=N/OCC(=O)NCCc2ccc(OC)c(OC)c2)cc1` the GFP response vs DMSO was 102% (inactive). In the case of `CC(C)CC[n+]1ccccc1/C=C/c1ccc(N(C)C)cc1`, the GFP response vs DMSO is reported as 126% (inactive). For `COc1cccc(NC(=O)/C=C/c2ccc([N+](=O)[O-])cc2)c1`, the GFP response vs DMSO was 109% (inactive). With `O=C(c1ccc(Cl)cc1)N1CCN(c2cccc3[nH]ccc23)CC1` the GFP response vs DMSO was 105% (inactive). In the case of `CCc1ccc(NC(=O)c2nc(S(=O)(=O)Cc3ccccc3)ncc2Cl)cc1`, the GFP response vs DMSO is reported as 97.5% (inactive). For `c1ccc2oc(SCc3nc4ccccc4s3)nc2c1`, the GFP response vs DMSO was 98.3% (inactive). In the case of `CCOC(=O)CSC1=NC(=O)/C(=C\c2ccc(Cl)cc2)S1`, the GFP response vs DMSO is reported as 103% (inactive). In the case of `COc1ccc(C2CC(c3ccccc3)=NN2S(=O)(=O)c2ccccc2)c(OC)c1` (stereo unspecified), the GFP response vs DMSO is reported as 99% (inactive). For `FC(F)(F)c1cc(-c2cccs2)nc2cc(-c3cccs3)nn12`, the GFP response vs DMSO was 103% (inactive). With `CC1CN(c2nc3ccccn3c(=O)c2/C=C(\C#N)C(=O)N2CCOCC2)CC(C)O1` (stereo unspecified) the GFP response vs DMSO was 101% (inactive). With `Cc1ccc(CC2CC(=O)N(Cc3ccco3)C2=O)cc1` (stereo unspecified) the GFP response vs DMSO was 95.7% (inactive). With `Cc1ccc(-c2nnc(NC(=O)c3ccc([N+](=O)[O-])o3)o2)c(C)c1` the GFP response vs DMSO was 108% (inactive).

Source: PubChem BioAssay
